# Legend:
# [1] = biological target: Prostaglandin G/H synthase 1 (Homo sapiens, UniProt P23219); assay: Inhibition of COX1 expressed in CHO cells assessed as inhibition of arachidonic acid-stimulated PGE2 production by enzyme immunoassay; assay type: functional, cell-based
# [2] = biological target: T1, Polyunsaturated fatty acid 5-lipoxygenase (Homo sapiens, UniProt P09917); assay: Inhibition of 5LOX in human whole blood assessed as inhibition of calcium ionophore A 23187-stimulated 5HETE production by HPLC analysis; assay type: functional, tissue-based
# T1 sequence (P09917 whole entry): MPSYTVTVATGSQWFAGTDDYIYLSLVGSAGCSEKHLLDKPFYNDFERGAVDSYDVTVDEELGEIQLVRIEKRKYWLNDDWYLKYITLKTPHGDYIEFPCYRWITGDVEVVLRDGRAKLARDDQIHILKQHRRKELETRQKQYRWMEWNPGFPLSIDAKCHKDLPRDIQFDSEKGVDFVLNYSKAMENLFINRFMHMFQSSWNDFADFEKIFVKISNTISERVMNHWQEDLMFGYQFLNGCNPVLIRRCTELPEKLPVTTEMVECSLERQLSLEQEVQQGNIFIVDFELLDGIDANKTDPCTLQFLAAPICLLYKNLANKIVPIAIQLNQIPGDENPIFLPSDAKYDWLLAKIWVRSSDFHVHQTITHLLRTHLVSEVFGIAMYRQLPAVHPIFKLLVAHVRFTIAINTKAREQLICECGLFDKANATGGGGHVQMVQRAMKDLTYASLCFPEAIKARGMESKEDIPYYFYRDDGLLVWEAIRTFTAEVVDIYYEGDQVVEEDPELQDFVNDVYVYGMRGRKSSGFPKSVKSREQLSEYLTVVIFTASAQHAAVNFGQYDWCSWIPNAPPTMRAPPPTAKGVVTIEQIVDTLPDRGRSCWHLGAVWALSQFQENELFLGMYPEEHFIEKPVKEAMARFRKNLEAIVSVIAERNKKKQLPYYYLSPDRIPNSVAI
# Summary of the method: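 Heparinized human whole blood, 1 mL aliquots, preincubated 15 min at 37 °C with compound or DMSO vehicle; then stimulated with 40 μM A 23187 for 15 min at 37 °C. 5-HETE extracted into ethyl acetate, then HPLC on a C18 column, methanol/water/acetic acid 80:20:0.08, pH 6.0, UV at 234 nm. IC50 from n = 2.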
# [3] = biological target: T2, Prostaglandin G/H synthase 2 (Homo sapiens, UniProt P35354); assay: Inhibition of COX2 expressed in CHO cells assessed as inhibition of arachidonic acid-stimulated PGE2 production by enzyme immunoassay
# T2 sequence (P35354 whole entry): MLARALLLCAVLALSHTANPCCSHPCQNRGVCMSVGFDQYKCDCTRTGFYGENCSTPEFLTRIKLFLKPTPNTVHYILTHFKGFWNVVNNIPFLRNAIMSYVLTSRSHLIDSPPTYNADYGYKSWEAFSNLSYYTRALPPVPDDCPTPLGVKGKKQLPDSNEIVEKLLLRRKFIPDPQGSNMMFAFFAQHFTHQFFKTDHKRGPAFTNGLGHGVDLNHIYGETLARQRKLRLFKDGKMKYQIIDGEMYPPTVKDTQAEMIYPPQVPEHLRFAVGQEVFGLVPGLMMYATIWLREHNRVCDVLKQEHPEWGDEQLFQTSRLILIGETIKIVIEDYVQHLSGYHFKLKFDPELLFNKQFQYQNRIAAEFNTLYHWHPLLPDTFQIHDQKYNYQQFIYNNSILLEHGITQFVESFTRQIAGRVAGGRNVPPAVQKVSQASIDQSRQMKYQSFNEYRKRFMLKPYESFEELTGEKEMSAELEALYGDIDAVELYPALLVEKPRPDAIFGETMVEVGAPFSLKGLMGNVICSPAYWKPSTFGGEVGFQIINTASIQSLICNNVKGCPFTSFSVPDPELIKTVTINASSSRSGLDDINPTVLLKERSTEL
# Homo sapiens = organism: Homo sapiens; assay: Selectivity for COX2 over COX1
# Summary of the method: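 Ratio of COX-1 to COX-2 IC50s, each taken from PGE2 production in CHO cells transfected with COX-1 or with COX-2. Cells were seeded and, 18 h later, given fresh Ham's F12 with 10% fetal calf serum with or without compound. After 10 min they were stimulated with arachidonic acid, then for 10 min with calcium ionophore A 23187. Intracellular PGE2 was read by enzyme immunoassay, n = 2.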
# LNCaP [4] = assay: Antiproliferative activity against androgen-sensitive human LNCaP cells at 100 uM after 72 hrs by MTT test; assay type: functional
# Summary of the method: (§1)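 Prostate carcinoma cells kept at 37 °C, 5% CO2 in RPMI 1640 with 10% fetal calf serum; seeded 1.8 × 10⁴ (PC 3) or 5.0 × 10⁴ (LNCaP) cells/well, grown 3 days, serum-starved 24 h for synchronization, then exposed 72 h to compounds in medium (<0.1% DMSO); growth read by colorimetric MTT. Mean of at least four independent determinations; single-dose lines at 100 μM.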
# PC-3 = assay: Antiproliferative activity against androgen-independent human PC3 cells at 100 uM after 72 hrs by MTT test; assay type: functional; summary of the method: as §1
# LNCaP [5] = assay: Cell cycle arrest in human LNCaP cells by accumulation at S phase at 10 uM after 72 hrs by FACS flow cytometry; assay type: functional
# Summary of the method: (§2)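 LNCaP or PC 3 cells seeded in 6-well plates, synchronized 24 h in serum-free medium, treated 72 h with varying compound concentrations; trypsinized cells pooled with supernatants, pelleted, fixed in cold ethanol overnight at 4 °C, then 30 min in PBS with RNase and propidium iodide. FACScan flow cytometry quantified sub-G1 (sub-diploid), G1, S and G2-M fractions as percent of cells.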
# LNCaP [6] = assay: Cell cycle arrest in human LNCaP cells by accumulation at subG1 phase at 10 uM after 72 hrs by FACS flow cytometry; assay type: functional; summary of the method: as §2
# LNCaP [7] = assay: Cell cycle arrest in human LNCaP cells by accumulation at G1 phase at 10 uM after 72 hrs by FACS flow cytometry; assay type: functional; summary of the method: as §2
# LNCaP [8] = assay: Cell cycle arrest in human LNCaP cells by accumulation at G2M phase at 10 uM after 72 hrs by FACS flow cytometry; assay type: functional; summary of the method: as §2
# Sequence of Prostaglandin G/H synthase 1 (P23219 whole entry): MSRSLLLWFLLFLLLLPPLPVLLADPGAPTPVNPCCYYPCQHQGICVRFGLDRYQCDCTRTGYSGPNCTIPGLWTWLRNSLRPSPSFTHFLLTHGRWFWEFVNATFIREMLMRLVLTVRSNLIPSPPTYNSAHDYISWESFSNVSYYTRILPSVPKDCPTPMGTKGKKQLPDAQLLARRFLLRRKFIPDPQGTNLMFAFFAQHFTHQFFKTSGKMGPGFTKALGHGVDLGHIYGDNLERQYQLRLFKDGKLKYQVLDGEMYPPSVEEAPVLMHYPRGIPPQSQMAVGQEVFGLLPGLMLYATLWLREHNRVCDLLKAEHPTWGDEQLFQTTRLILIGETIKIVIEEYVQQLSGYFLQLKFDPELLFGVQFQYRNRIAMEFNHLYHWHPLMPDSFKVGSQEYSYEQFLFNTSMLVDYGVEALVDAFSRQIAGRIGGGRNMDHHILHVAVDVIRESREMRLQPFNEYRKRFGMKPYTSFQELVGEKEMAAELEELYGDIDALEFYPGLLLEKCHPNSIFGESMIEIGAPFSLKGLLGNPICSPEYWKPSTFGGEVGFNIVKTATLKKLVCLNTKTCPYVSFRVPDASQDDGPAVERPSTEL
SMILES,IC50 [1] [µM],IC50 [2] [µM],IC50 [3] [µM],Selectivity ratio (Homo sapiens),Activity (LNCaP [4]) [%],Activity (PC-3) [%],Activity (LNCaP [5]) [%],Activity (LNCaP [6]) [%],Activity (LNCaP [7]) [%],Activity (LNCaP [8]) [%]
CS(=O)(=O)c1ccc(-n2nc(COc3ccc4c(c3)OCO4)cc2-c2ccccc2)cc1,15.8,> 10,0.45,35,,,,,,
CS(=O)(=O)c1ccc(-n2nc(COc3cc(F)cc(C#N)c3)cc2-c2ccccc2)cc1,99.6,> 10,0.57,176,,,,,,
COc1cc(OCc2cc(-c3ccccc3)n(-c3ccc(S(C)(=O)=O)cc3)n2)cc(OC)c1OC,17.6,> 10,0.22,78,,,,,,
CCOc1cccc(OCc2cc(-c3ccccc3)n(-c3ccc(S(C)(=O)=O)cc3)n2)c1,> 100,> 10,0.9,> 112,,,,,,
COC1(c2cc(F)cc(OCc3cc(-c4ccccc4)n(-c4ccc(OC(F)(F)F)cc4)n3)c2)CCOCC1,,0.85,0.82,,0,0,10.6,3.6,74.7,11
COc1cc(F)cc(OCc2cc(-c3ccccc3)n(-c3ccc(S(C)(=O)=O)cc3)n2)c1,44.3,> 10,0.31,142,,,,,,
COc1cc(OC)cc(OCc2cc(-c3ccccc3)n(-c3ccc(S(C)(=O)=O)cc3)n2)c1,25.1,> 10,0.87,29,,,,,,
CS(=O)(=O)c1ccc(-n2nc(COc3cccc(N4CCOCC4)c3)cc2-c2ccccc2)cc1,38.1,> 10,0.92,41,,,,,,
CS(=O)(=O)c1ccc(-n2nc(COc3cccc([N+](=O)[O-])c3)cc2-c2ccccc2)cc1,> 100,> 10,0.74,> 134,,,,,,
COc1ccc(OCc2cc(-c3ccccc3)n(-c3ccc(S(C)(=O)=O)cc3)n2)cc1OC,> 100,> 10,0.7,> 142,,,,,,

# The next lines start with results.
IC50 [1] [µM],IC50 [2] [µM],IC50 [3] [µM],Selectivity ratio (Homo sapiens),SMILES,Activity (LNCaP [4]) [%],Activity (PC-3) [%],Activity (LNCaP [5]) [%],Activity (LNCaP [6]) [%],Activity (LNCaP [7]) [%],Activity (LNCaP [8]) [%]
1.81,0.83,0.93,2,COC1(c2cc(F)cc(OCc3cc(-c4ccccc4)n(-c4ccc(Cl)cc4)n3)c2)CCOCC1,0,0,11.1,2.5,75.5,11.1
,0.8,0.7,,COC1(c2cc(F)cc(OCc3cc(-c4ccccc4)n(-c4ccc(Cl)c(Cl)c4)n3)c2)CCOCC1,32,21,11.5,4.6,68.2,15.5
7.14,0.57,0.61,12,COC1(c2cc(F)cc(OCc3cc(-c4ccccc4)n(-c4ccccc4)n3)c2)CCOCC1,0,0,10.6,3,72.9,13.9
1.13,0.48,0.96,1,COC1(c2cc(F)cc(OCc3cc(-c4ccccc4)n(-c4ccc(F)cc4)n3)c2)CCOCC1,3,7,9.7,4,71.3,15.3
0.036,0.77,0.3,< 1,COc1ccc(-n2nc(COc3cc(F)cc(C4(OC)CCOCC4)c3)cc2-c2ccccc2)cc1,,,11.4,2.8,69,17
> 100,0.083,> 100,,COC1(c2cc(F)cc(OCc3ccc4c(ccc(=O)n4C)c3)c2)CCOCC1 [ZD-2138],,,,,,
